From ChEMBL document CHEMBL4028900, “Design of Novel 3-Pyrimidinylazaindole CDK2/9 Inhibitors with Potent In Vitro and In Vivo Antitumor Efficacy in a Triple-Negative Breast Cancer Model” (J Med Chem, 2017)

How the values were obtained:
Ehrlich = assay: Antitumor activity against Swiss mouse EAC cells allografted in Swiss mouse assessed as tumor growth inhibition at 22 mg/kg, ip administered for 13 days measured on day 13 post last dose relative to control; format: functional; details: 312 h, read-out: TGI
Mus musculus [1] = assay: Toxicity in Swiss mouse allografted with Swiss mouse EAC cells assessed as mortality at 22 mg/kg, ip administered for 9 to 13 days; format: organism-based; details: in vivo
Mus musculus [2] = assay: Toxicity in Swiss mouse allografted with Swiss mouse EAC cells assessed as body weight at 22 mg/kg, ip administered for 5 days measured on day 5 post last dose (reference value: 27.1 g); format: organism-based; details: in vivo, 120 h
Mus musculus [3] = assay: Toxicity in Swiss mouse allografted with Swiss mouse EAC cells assessed as body weight at 22 mg/kg, ip administered for 9 days measured on day 9 post last dose (reference value: 27.9 g); format: organism-based; details: in vivo, 216 h
Mus musculus [4] = assay: Toxicity in Swiss mouse allografted with Swiss mouse EAC cells assessed as body weight at 22 mg/kg, ip administered for 13 days measured on day 13 post last dose (reference value: 28.7 g); format: organism-based; details: in vivo, 312 h
Mus musculus [5] = assay: Toxicity in Swiss mouse allografted with Swiss mouse EAC cells assessed as body weight at 22 mg/kg, ip measured on day 1 (reference value: 26.2 g); format: organism-based; details: in vivo
T47D = assay: Antiproliferative activity against human T47D cells after 72 hrs by SRB assay
[6] = molecular target: Insulin receptor-related protein (Homo sapiens) (UniProt P14616); assay: Inhibition of IRR (unknown origin) at 100 nM relative to control
[7] = molecular target: Protein-tyrosine kinase 6 (Homo sapiens) (UniProt Q13882); assay: Inhibition of BRK (unknown origin) at 100 nM relative to control
[8] = molecular target: Tyrosine-protein kinase JAK3 (Homo sapiens) (UniProt P52333); assay: Inhibition of JAK3 (unknown origin) at 500 nM relative to control
Tyrosine-protein kinase JAK3 (Homo sapiens), sequence (P52333 whole entry): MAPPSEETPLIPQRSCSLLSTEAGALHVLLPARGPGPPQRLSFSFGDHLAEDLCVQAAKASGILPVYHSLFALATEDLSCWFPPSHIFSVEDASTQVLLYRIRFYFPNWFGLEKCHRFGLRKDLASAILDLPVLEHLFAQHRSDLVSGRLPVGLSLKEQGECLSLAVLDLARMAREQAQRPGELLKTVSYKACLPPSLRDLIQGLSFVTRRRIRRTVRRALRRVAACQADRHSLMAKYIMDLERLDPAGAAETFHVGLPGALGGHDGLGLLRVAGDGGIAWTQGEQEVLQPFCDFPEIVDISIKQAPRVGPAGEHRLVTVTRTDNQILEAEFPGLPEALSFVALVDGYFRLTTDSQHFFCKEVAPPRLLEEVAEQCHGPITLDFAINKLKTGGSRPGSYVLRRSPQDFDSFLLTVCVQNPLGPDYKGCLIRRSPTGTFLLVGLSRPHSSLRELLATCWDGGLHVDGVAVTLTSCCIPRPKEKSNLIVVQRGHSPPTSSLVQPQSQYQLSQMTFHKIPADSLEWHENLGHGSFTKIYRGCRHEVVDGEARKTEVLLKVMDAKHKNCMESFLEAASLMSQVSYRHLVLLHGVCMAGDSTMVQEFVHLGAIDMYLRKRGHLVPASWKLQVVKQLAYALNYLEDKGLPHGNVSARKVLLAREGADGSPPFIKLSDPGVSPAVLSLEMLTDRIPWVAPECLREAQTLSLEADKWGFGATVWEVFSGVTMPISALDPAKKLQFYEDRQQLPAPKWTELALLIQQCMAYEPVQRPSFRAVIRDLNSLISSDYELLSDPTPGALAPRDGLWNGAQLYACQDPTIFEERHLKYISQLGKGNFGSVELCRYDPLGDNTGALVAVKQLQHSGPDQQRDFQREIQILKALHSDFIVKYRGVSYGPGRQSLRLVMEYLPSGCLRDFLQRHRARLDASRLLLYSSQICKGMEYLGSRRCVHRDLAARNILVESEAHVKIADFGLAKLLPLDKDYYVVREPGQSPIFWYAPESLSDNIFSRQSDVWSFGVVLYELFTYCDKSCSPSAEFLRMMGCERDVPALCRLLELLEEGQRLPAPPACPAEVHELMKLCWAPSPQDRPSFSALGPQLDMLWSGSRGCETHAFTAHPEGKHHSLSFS

[9] = molecular target: Aurora kinase A (Homo sapiens) (UniProt O14965); assay: Inhibition of aurora A (unknown origin) at 100 nM relative to control
Aurora kinase A (Homo sapiens), sequence (O14965 whole entry): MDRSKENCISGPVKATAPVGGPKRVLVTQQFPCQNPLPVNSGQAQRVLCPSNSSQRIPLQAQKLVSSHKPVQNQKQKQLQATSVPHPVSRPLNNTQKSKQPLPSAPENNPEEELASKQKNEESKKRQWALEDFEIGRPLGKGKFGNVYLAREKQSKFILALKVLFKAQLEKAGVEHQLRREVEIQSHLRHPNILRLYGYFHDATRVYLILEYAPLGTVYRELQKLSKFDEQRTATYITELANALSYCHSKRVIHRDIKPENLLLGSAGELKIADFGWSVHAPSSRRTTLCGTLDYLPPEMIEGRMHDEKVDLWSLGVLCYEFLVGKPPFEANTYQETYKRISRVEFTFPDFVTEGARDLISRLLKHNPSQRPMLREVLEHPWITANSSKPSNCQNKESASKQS

[10] = molecular target: Vascular endothelial growth factor receptor 1 (Homo sapiens) (UniProt P17948); assay: Inhibition of VEGFR1 (unknown origin) at 500 nM relative to control
[11] = Plasma concentration in BALB/c mouse at 2.5 mg/kg, iv at […] by LC/MS-MS analysis; format: ADME, organism-based
[12] = molecular target: Serine/threonine-protein kinase Sgk1 (Homo sapiens) (UniProt O00141); assay: Inhibition of SGK (unknown origin) at 100 nM relative to control
[13] = molecular target: Ribosomal protein S6 kinase beta-1 (Homo sapiens) (UniProt P23443); assay: Inhibition of S6K1 (unknown origin) at 500 nM relative to control
Ribosomal protein S6 kinase beta-1 (Homo sapiens), sequence (P23443 whole entry, looked up): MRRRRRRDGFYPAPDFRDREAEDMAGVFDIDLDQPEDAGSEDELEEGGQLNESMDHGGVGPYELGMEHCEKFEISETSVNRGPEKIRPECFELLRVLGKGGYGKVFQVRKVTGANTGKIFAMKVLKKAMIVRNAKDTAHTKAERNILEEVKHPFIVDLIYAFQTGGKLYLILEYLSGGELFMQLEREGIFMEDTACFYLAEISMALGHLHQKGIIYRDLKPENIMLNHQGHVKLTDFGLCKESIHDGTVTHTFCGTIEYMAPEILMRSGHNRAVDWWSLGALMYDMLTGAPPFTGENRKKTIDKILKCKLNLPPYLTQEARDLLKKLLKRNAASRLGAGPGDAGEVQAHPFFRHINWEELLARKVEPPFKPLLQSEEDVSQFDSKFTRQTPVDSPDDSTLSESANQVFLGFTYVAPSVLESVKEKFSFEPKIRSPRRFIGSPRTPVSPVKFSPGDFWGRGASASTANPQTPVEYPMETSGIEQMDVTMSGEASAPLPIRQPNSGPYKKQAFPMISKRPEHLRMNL

[14] = molecular target: Dual specificity tyrosine-phosphorylation-regulated kinase 1A (Homo sapiens) (UniProt Q13627); details: at 500 nM
HCT-116 = assay: Antiproliferative activity against human HCT116 cells after 72 hrs by SRB assay; details: HCT-116, 72 h
[15] = molecular target: Tyrosine-protein kinase CSK (Homo sapiens) (UniProt P41240); assay: Inhibition of CSK (unknown origin) at 500 nM relative to control
Tyrosine-protein kinase CSK (Homo sapiens), sequence (P41240 2-450 limits assumed): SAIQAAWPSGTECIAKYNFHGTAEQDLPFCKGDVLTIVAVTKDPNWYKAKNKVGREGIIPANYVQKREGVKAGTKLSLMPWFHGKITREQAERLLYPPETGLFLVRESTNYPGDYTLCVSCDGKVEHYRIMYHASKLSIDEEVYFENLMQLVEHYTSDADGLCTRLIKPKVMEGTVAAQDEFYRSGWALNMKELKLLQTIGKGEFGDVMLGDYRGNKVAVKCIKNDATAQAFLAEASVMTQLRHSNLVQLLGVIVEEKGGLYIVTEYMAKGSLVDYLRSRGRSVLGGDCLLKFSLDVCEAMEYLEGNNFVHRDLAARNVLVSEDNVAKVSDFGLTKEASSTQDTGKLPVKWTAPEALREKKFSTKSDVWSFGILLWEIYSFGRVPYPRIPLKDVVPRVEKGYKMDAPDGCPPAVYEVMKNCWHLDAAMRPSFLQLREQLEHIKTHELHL

[16] = molecular target: Glycogen synthase kinase-3 beta (Homo sapiens) (UniProt P49841); assay: Inhibition of GSK3b (unknown origin) at 500 nM relative to control
[17] = Selectivity ratio of IC50 for HEK cells to IC50 for human MCF7 cells
[18] = molecular target: Mitogen-activated protein kinase 10 (Homo sapiens) (UniProt P53779); assay: Inhibition of JNK3 (unknown origin) at 500 nM relative to control
Mitogen-activated protein kinase 10 (Homo sapiens), sequence (P53779 whole entry): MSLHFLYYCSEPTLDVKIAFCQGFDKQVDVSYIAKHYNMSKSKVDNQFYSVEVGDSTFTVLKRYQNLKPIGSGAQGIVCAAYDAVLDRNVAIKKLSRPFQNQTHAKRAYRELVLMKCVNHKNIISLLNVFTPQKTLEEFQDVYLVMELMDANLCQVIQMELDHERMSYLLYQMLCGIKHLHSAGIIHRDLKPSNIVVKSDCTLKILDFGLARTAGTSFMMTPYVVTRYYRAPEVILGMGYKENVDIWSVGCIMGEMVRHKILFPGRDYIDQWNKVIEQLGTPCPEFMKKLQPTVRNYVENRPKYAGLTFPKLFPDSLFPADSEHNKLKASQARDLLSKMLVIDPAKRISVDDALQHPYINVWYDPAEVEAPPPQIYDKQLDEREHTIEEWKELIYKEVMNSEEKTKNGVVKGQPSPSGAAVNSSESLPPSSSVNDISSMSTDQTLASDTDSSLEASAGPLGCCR

[19] = molecular target: Serine/threonine-protein kinase 26 (Homo sapiens) (UniProt Q9P289); assay: Inhibition of MST4 (unknown origin) at 500 nM relative to control
Serine/threonine-protein kinase 26 (Homo sapiens), sequence (Q9P289 2-416 limits assumed): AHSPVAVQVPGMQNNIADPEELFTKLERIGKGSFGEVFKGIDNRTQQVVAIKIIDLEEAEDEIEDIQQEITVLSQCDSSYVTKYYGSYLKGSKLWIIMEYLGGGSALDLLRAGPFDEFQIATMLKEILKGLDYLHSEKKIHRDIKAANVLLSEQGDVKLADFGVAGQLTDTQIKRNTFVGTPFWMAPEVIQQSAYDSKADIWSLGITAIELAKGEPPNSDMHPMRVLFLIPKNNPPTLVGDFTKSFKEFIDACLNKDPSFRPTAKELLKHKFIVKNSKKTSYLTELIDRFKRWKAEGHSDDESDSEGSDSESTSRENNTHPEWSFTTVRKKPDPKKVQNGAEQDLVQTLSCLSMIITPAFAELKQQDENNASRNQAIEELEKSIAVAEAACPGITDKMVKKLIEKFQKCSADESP

[20] = molecular target: Protein-tyrosine kinase 6 (Homo sapiens) (UniProt Q13882); assay: Inhibition of BRK (unknown origin) at 500 nM relative to control
[21] = molecular target: Inhibitor of nuclear factor kappa-B kinase subunit beta (Homo sapiens) (UniProt O14920); assay: Inhibition of IKKbeta (unknown origin) at 500 nM relative to control
[22] = molecular target: Tyrosine-protein kinase JAK3 (Homo sapiens) (UniProt P52333); assay: Inhibition of JAK3 (unknown origin) at 100 nM relative to control
MDA-MB-468 = assay: Antiproliferative activity against human MDA-MB-468 cells
[23] = molecular target: Tyrosine-protein kinase Lck (Homo sapiens) (UniProt P06239); assay: Inhibition of LCK (unknown origin) at 500 nM relative to control
Tyrosine-protein kinase Lck (Homo sapiens), sequence (P06239 2-509 limits assumed): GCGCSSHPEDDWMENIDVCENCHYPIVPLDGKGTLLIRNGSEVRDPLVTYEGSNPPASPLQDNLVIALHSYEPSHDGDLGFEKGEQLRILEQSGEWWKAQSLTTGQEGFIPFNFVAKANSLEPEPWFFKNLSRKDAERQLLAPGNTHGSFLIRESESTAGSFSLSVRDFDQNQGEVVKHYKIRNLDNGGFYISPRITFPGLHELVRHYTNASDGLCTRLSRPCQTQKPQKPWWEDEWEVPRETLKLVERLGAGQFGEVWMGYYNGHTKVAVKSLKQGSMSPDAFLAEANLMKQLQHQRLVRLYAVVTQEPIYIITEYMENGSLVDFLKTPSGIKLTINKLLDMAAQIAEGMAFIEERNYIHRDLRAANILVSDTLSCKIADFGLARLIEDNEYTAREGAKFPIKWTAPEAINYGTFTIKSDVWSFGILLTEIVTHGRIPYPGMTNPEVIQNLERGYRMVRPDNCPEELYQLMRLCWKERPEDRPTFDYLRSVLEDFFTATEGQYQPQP

[24] = molecular target: Serine/threonine-protein kinase Nek6 (Homo sapiens) (UniProt Q9HC98); assay: Inhibition of NEK6 (unknown origin) at 500 nM relative to control
[25] = molecular target: Dual specificity tyrosine-phosphorylation-regulated kinase 1A (Homo sapiens) (UniProt Q13627); details: at 100 nM
BT-549 = assay: Antiproliferative activity against human BT549 cells
[26] = molecular target: Serine/threonine-protein kinase Nek6 (Homo sapiens) (UniProt Q9HC98); assay: Inhibition of NEK6 (unknown origin) at 100 nM relative to control
[27] = Antiproliferative activity against HEK cells; details: Homo sapiens, HEK293
[28] = molecular target: Mitogen-activated protein kinase 10 (Homo sapiens) (UniProt P53779); assay: Inhibition of JNK3 (unknown origin) at 100 nM relative to control
[29] = molecular target: Ribosomal protein S6 kinase beta-1 (Homo sapiens) (UniProt P23443); assay: Inhibition of S6K1 (unknown origin) at 100 nM relative to control
[30] = molecular target: Insulin receptor-related protein (Homo sapiens) (UniProt P14616); assay: Inhibition of IRR (unknown origin) at 500 nM relative to control
[31] = molecular target: Serine/threonine-protein kinase PLK1 (Homo sapiens) (UniProt P53350); assay: Inhibition of PLK1 (unknown origin) at 100 nM relative to control
Serine/threonine-protein kinase PLK1 (Homo sapiens), sequence (P53350 whole entry): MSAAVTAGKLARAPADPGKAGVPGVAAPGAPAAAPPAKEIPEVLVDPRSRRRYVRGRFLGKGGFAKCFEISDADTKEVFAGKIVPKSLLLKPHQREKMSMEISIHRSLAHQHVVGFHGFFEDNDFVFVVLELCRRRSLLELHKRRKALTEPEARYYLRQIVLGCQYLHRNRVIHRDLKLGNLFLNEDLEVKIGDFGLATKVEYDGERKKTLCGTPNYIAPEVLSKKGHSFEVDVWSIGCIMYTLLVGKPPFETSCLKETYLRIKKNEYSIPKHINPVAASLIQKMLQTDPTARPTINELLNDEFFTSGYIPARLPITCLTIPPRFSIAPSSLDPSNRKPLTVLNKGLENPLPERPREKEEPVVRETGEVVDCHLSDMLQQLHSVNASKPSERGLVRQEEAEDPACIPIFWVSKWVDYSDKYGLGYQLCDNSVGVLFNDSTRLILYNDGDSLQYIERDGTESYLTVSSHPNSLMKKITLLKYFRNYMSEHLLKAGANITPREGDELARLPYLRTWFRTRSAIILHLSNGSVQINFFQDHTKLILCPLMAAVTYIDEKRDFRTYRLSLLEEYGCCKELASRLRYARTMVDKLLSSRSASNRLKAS

[32] = molecular target: Serine/threonine-protein kinase PLK1 (Homo sapiens) (UniProt P53350); assay: Inhibition of PLK1 (unknown origin) at 500 nM relative to control
[33] = molecular target: Vascular endothelial growth factor receptor 1 (Homo sapiens) (UniProt P17948); assay: Inhibition of VEGFR1 (unknown origin) at 100 nM relative to control
[34] = molecular target: Tyrosine-protein kinase CSK (Homo sapiens) (UniProt P41240); assay: Inhibition of CSK (unknown origin) at 100 nM relative to control
[35] = molecular target: Phosphatidylinositol 4,5-bisphosphate 3-kinase catalytic subunit alpha isoform (Homo sapiens) (UniProt P42336); assay: Inhibition of PI3Kalpha (unknown origin) at 100 nM relative to control
[36] = molecular target: Phosphatidylinositol 4,5-bisphosphate 3-kinase catalytic subunit alpha isoform (Homo sapiens) (UniProt P42336); assay: Inhibition of PI3Kalpha (unknown origin) at 500 nM relative to control
[37] = molecular target: Serine/threonine-protein kinase Sgk1 (Homo sapiens) (UniProt O00141); assay: Inhibition of SGK (unknown origin) at 500 nM relative to control
SH-SY5Y = assay: Antiproliferative activity against human SH-SY5Y cells after 24 hrs by MTT assay; format: functional, cell-based
[38] = Plasma concentration in BALB/c mouse at 2.5 mg/kg, iv at 0.5 hrs by LC/MS-MS analysis; format: ADME, organism-based
[39] = molecular target: Inhibitor of nuclear factor kappa-B kinase subunit beta (Homo sapiens) (UniProt O14920); assay: Inhibition of IKKbeta (unknown origin) at 100 nM relative to control
[40] = molecular target: Tyrosine-protein kinase Lck (Homo sapiens) (UniProt P06239); assay: Inhibition of LCK (unknown origin) at 100 nM relative to control
[41] = molecular target: Aurora kinase A (Homo sapiens) (UniProt O14965); assay: Inhibition of aurora A (unknown origin) at 500 nM relative to control
MCF7 = assay: Antiproliferative activity against human MCF7 cells
[42] = molecular target: Serine/threonine-protein kinase 26 (Homo sapiens) (UniProt Q9P289); assay: Inhibition of MST4 (unknown origin) at 100 nM relative to control
[43] = molecular target: Serine/threonine-protein kinase Chk1 (Homo sapiens) (UniProt O14757); assay: Inhibition of CHK1 (unknown origin) at 100 nM relative to control
Serine/threonine-protein kinase Chk1 (Homo sapiens), sequence (O14757 whole entry): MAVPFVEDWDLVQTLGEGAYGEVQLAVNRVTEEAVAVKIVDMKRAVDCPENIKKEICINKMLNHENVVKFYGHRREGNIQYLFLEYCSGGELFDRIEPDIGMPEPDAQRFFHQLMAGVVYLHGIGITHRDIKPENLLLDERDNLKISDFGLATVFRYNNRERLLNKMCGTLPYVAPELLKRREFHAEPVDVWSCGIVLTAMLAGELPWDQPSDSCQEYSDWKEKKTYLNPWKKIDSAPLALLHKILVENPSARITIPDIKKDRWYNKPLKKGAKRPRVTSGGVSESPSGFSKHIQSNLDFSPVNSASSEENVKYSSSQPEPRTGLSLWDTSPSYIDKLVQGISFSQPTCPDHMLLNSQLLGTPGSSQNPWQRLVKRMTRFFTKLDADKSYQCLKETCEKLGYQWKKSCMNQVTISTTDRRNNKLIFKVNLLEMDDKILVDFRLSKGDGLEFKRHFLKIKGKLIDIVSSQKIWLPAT

MDA-MB-231 = assay: Antiproliferative activity against human MDA-MB-231 cells
4T1 [44] = assay: Antiproliferative activity against mouse 4T1 cells after 24 hrs by MTT assay; details: 4T1, 24 h
[45] = Plasma concentration in BALB/c mouse at 2.5 mg/kg, iv at 1 hr by LC/MS-MS analysis; format: ADME, organism-based
4T1 [46] = assay: Antitumor activity against mouse 4T1 cells allografted in Balb/C mouse assessed as tumor growth inhibition at 15 mg/kg, iv administered every 3 days for 21 days measured 2 times for every week during dosing relative to control; format: functional; details: 4T1, iv, read-out: TGI
[47] = molecular target: Serine/threonine-protein kinase Chk1 (Homo sapiens) (UniProt O14757); assay: Inhibition of CHK1 (unknown origin) at 500 nM relative to control
[48] = Plasma concentration in BALB/c mouse at 2.5 mg/kg, iv at 0.25 hrs by LC/MS-MS analysis; format: ADME, organism-based
[49] = molecular target: Glycogen synthase kinase-3 beta (Homo sapiens) (UniProt P49841); assay: Inhibition of GSK3b (unknown origin) at 100 nM relative to control
Mus musculus [50] = assay: Toxicity in Balb/C mouse allografted with mouse 4T1 cells assessed as body weight loss at 5 mg/kg, iv administered every 3 days for 21 days measured 2 times for every week during dosing; format: organism-based; details: in vivo
Procedure, shortened: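 Female Balb/c mice received 1×10^6 4T1 cells into the second mammary fat pad. At about 100 mm3 tumor volume they were split into groups of five. Doses were given iv by tail vein in 200 µL every three days for 21 days, with a PBS diluent control. Body weight and tumor size were measured twice weekly, and the experiment was repeated twice.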

Mus musculus [51] = assay: Toxicity in Balb/C mouse allografted with mouse 4T1 cells assessed as mortality at 5 mg/kg, iv administered every 3 days for 21 days; format: organism-based; details: in vivo
4T1 [52] = assay: Antitumor activity against mouse 4T1 cells allografted in Balb/C mouse assessed as tumor growth inhibition at 5 mg/kg, iv administered every 3 days for 21 days measured 2 times for every week during dosing relative to control; format: functional; details: 4T1, iv, read-out: TGI
Procedure, shortened: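 4T1 cells were grown in RPMI-1640 with 10% FBS, pyruvate and NEAA at 37 °C and 5% CO2. Female Balb/C mice received 1×10^6 cells into the second mammary fat pad. At about 100 mm3, mice were grouped five per group and dosed by tail vein in 200 µL (PBS diluent) every three days for 21 days. Tumor volume (L×B²/2, caliper) and body weight were taken twice weekly. The experiment was repeated twice.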

## O=c1[nH]cc(F)c(=O)[nH]1 [FLUOROURACIL]
Ehrlich
  inhibition in vivo at 22 mg/kg: 50.4%
Mus musculus [1]
  Activity: Non-Toxic
Mus musculus [2]
  Activity: 25 g
Mus musculus [3]
  Activity: 24.57 g
Mus musculus [4]
  Activity: 24.85 g
Mus musculus [5]
  Activity: 26 g

## COc1ccnc2[nH]cc(-c3ccnc(N)n3)c12 [MERIOLIN 3]
T47D
  IC50: 200 nM
[6]
  inhibition: 6.9%
[7]
  inhibition: 10.6%
[8]
  inhibition: 14.6%
[9]
  inhibition: 10.6%
[10]
  inhibition: 3.1%
[11]
  concentration at […]: 313 ng/mL
[12]
  inhibition: 29.3%
[13]
  inhibition: 91.7%
[14]
  inhibition: 98.3%
HCT-116
  IC50: 100 nM
[15]
  inhibition: -4.6%
[16]
  inhibition: 13.7%
[17]
  Ratio IC50: 0.94
[18]
  inhibition: -2.6%
[19]
  inhibition: 11.4%
[20]
  inhibition: 9.5%
[21]
  inhibition: 43.8%
[22]
  inhibition: 31.9%
MDA-MB-468
  IC50: 160 nM
[23]
  inhibition: 8.3%
[24]
  inhibition: 20.1%
[25]
  inhibition: 96%
BT-549
  IC50: 130 nM
[26]
  inhibition: 4.1%
[27]
  IC50: 188 nM
[28]
  inhibition: -7.9%
[29]
  inhibition: 84.5%
[30]
  inhibition: -4.6%
[31]
  inhibition: -1.7%
[32]
  inhibition: 14.6%
[33]
  inhibition: 0.9%
[34]
  inhibition: 6.9%
[35]
  inhibition: 11.5%
[36]
  inhibition: 21.1%
[37]
  inhibition: 38.1%
SH-SY5Y
  IC50: 120 nM
[38]
  concentration at 0.5 h: 54.9 ng/mL
[39]
  inhibition: 37.2%
[40]
  inhibition: 7.3%
[41]
  inhibition: 9.5%
MCF7
  IC50: 200 nM
[42]
  inhibition: 6.7%
[43]
  inhibition: 13.4%
MDA-MB-231
  IC50: 200 nM
4T1 [44]
  IC50: 650 nM
[45]
  concentration at 1 h: 35.3 ng/mL
4T1 [46]
  inhibition in vivo at 15 mg/kg: 95%
[47]
  inhibition: 13.7%
[48]
  concentration at 0.25 h: 141 ng/mL
[49]
  inhibition: 13.4%

## COc1cccc2c1C(=O)c1c(O)c3c(c(O)c1C2=O)C[C@@](O)(C(=O)CO)C[C@@H]3O[C@H]1C[C@H](N)[C@H](O)[C@H](C)O1 [DOXORUBICIN]
Mus musculus [50]
  Activity: Toxic
Mus musculus [51]
  Activity: Non-Toxic
4T1 [52]
  inhibition in vivo at 5 mg/kg: 97.3%
